Reference: ChEMBL document CHEMBL1140988 (Eur J Med Chem, 2008)

Experiments:
Cannabinoid receptor 1 [1] = molecular target: T1, Cannabinoid receptor 1 (Homo sapiens, UniProt P21554); experiment: Displacement of [3H]CP-55940 from human CB1 receptor expressed in CHO cells at 10 uM; assay type: cell-based
Outline: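 Competitive binding on membranes of CHO cells expressing human CB1, run by an outside contract lab. Radioligand was [3H]-CP 55940 at 0.5 nM and test compound was at 10 μM. Non-specific binding was set with an excess of unlabelled ligand. Values are % of control specific binding (displacement), n = 2.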

Cannabinoid receptor 2 [2] = molecular target: T2, Cannabinoid receptor 2 (Homo sapiens, UniProt P34972); experiment: Displacement of [3H]WIN-55212-2 from human CB2 receptor expressed in CHO cells at 10 uM; assay type: cell-based
Outline: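 Human CB2 expressed in CHO cell membranes, competitive binding run by an outside contract lab. [3H]-WIN 55212-2 at 0.8 nM was displaced by test compound at 10 μM. Specific binding is total minus non-specific, the latter measured with excess unlabelled ligand. Reported as % displacement of control specific binding, n = 2.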

Cannabinoid receptor 1 [3] = molecular target: T1, Cannabinoid receptor 1; experiment: biochemical; assay type: cell-based, CHO
Cannabinoid receptor 2 [4] = molecular target: T2, Cannabinoid receptor 2; experiment: Displacement of [3H]WIN-55212-2 from human CB2 receptor expressed in CHO cells; assay type: cell-based
Outline: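 Non-specific binding was defined with excess unlabelled ligand. Ki was derived from IC50 by the Cheng-Prusoff equation, Ki = IC50/(1 + L/KD), using radioligand concentration and KD.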

T1 sequence (P21554 whole entry): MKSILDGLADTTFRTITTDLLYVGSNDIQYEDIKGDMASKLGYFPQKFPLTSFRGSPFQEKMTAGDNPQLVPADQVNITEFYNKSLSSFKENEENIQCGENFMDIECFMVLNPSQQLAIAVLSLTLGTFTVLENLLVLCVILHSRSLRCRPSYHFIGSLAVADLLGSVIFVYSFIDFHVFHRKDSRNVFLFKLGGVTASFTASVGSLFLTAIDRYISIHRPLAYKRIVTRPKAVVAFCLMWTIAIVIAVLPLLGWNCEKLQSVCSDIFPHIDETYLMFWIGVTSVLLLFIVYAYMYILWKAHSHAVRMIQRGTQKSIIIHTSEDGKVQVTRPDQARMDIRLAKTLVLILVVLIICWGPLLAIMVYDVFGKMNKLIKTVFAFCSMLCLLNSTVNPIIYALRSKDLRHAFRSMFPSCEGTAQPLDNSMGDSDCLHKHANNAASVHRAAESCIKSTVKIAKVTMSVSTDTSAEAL
T2 sequence (P34972 whole entry): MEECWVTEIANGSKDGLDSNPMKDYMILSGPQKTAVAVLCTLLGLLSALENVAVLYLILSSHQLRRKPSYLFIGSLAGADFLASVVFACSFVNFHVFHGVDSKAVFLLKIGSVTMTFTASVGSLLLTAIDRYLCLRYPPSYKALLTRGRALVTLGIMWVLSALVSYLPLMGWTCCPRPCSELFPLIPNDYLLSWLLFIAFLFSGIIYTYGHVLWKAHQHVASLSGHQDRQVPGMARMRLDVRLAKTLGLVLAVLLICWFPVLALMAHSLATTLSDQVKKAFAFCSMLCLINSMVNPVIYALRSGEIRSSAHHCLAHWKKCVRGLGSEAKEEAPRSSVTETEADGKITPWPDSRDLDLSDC

Structure (SMILES)	Activity (Cannabinoid receptor 1 [1])	Activity (Cannabinoid receptor 2 [2])	Ki (Cannabinoid receptor 1 [3])	Ki (Cannabinoid receptor 2 [4])
O=C(NC1CCCCC1)c1cnn(-c2ccc(Cl)cc2Cl)c1-c1ccc(F)cc1	69%	18%		
O=C(NCCN1CCCCC1)c1cnn(-c2ccc(Cl)cc2Cl)c1-c1ccc(Cl)cc1	39%	14%		
O=C(NC1CC1)c1cnn(-c2ccc(Cl)cc2Cl)c1-c1ccc(Cl)cc1	87%	30%	0.85 µM	21 µM
O=C(NC12CC3CC(CC(C3)C1)C2)c1cnn(-c2ccc(Cl)cc2Cl)c1-c1ccc(I)cc1	76%	44%		
O=C(NC1CCCCCC1)c1cnn(-c2ccc(Cl)cc2Cl)c1-c1ccc(Cl)cc1	78%	50%		
COc1ccc(-c2c(C(=O)NC3CCCCC3)cnn2-c2ccc(Cl)cc2Cl)cc1	64%	76%		
O=C(c1cnn(-c2ccc(Cl)cc2Cl)c1-c1ccc(Cl)cc1)N1CCc2ccccc2C1	58%	69%		
CN1CCN(NC(=O)c2cnn(-c3ccc(Cl)cc3Cl)c2-c2ccc(Cl)cc2)CC1	61%	-23%	16 µM	
O=C(NC1CC1)c1cnn(-c2ccc(Cl)cc2Cl)c1-c1ccc(Br)cc1	84%	43%	1 µM	
O=C(NC1CC1)c1cnn(-c2ccc(Cl)cc2Cl)c1-c1ccc(I)cc1	91%	60%	0.21 µM	
O=C(NC1CCCC1)c1cnn(-c2ccc(Cl)cc2Cl)c1-c1ccc(Cl)cc1	82%	61%		
O=C(NC1CCCCCC1)c1cnn(-c2ccc(Cl)cc2Cl)c1-c1ccc(I)cc1	90%	61%	1.1 µM	
O=C(NN1CCOCC1)c1cnn(-c2ccc(Cl)cc2Cl)c1-c1ccc(F)cc1	30%	-9%		
O=C(NC1CCCCCCC1)c1cnn(-c2ccc(Cl)cc2Cl)c1-c1ccc(Cl)cc1	84%	44%		
O=C(NC1CCCCC1)c1cnn(-c2ccc(Cl)cc2Cl)c1-c1ccc(Cl)cc1	68%	52%		
Cc1ccc(-c2c(C(=O)NC3CCCCC3)cnn2-c2ccc(Cl)cc2Cl)cc1	48%	46%		
O=C(NC1CCCCC1)c1cnn(-c2ccc(Cl)cc2Cl)c1-c1ccc(I)cc1	64%	59%		
O=C(c1cnn(-c2ccc(Cl)cc2Cl)c1-c1ccc(Cl)cc1)N1CCCC1	49%	43%		
O=C(NC12CC3CC(CC(C3)C1)C2)c1cnn(-c2ccc(Cl)cc2Cl)c1-c1ccc(Cl)cc1	72%	22%		
O=C(NN1CC2CCCC2C1)c1cnn(-c2ccc(Cl)cc2Cl)c1-c1ccc(Cl)cc1 (centres undefined)	86%	56%		
O=C(NN1CCOCC1)c1cnn(-c2ccc(Cl)cc2Cl)c1-c1ccc(Cl)cc1	65%	12%		
O=C(NC1CC1)c1cnn(-c2ccc(Cl)cc2Cl)c1-c1ccc(F)cc1	62%	7%		
CN1CCN(NC(=O)c2cnn(-c3ccc(Cl)cc3Cl)c2-c2ccc(I)cc2)CC1	78%	42%		

The next lines start with the values.

Activity (Cannabinoid receptor 1 [1])	Activity (Cannabinoid receptor 2 [2])	Ki (Cannabinoid receptor 1 [3])	Ki (Cannabinoid receptor 2 [4])	Structure (SMILES)
79%	37%			O=C(NN1CCCCC1)c1cnn(-c2ccc(Cl)cc2Cl)c1-c1ccc(Cl)cc1
88%	60%	1.1 µM		O=C(NC1CCCCCC1)c1cnn(-c2ccc(Cl)cc2Cl)c1-c1ccc(Br)cc1
81%	44%			O=C(NC1CCCCC1)c1cnn(-c2ccc(Cl)cc2Cl)c1-c1ccc(Br)cc1
74%	55%			O=C(NN1CCCCC1)c1cnn(-c2ccc(Cl)cc2Cl)c1-c1ccc(Br)cc1
75%	64%			O=C(NN1CCCCCC1)c1cnn(-c2ccc(Cl)cc2Cl)c1-c1ccc(Cl)cc1
43%	7%			O=C(NN1CCCCC1)c1cnn(-c2ccc(Cl)cc2Cl)c1-c1ccc(F)cc1
58%	70%			COc1ccc(-c2c(C(=O)NN3CCCCC3)cnn2-c2ccc(Cl)cc2Cl)cc1
94%	84%	1.3 µM	1.9 µM	O=C(NN1CCCCC1)c1cnn(-c2ccc(Cl)cc2Cl)c1-c1ccc(I)cc1
29%	27%			Cc1ccc(-c2c(C(=O)NN3CCCCC3)cnn2-c2ccc(Cl)cc2Cl)cc1
67%	-12%	2.6 µM	30 µM	CN1CCN(NC(=O)c2cnn(-c3ccc(Cl)cc3Cl)c2-c2ccc(Br)cc2)CC1
59%	45%			O=C(c1cnn(-c2ccc(Cl)cc2Cl)c1-c1ccc(Cl)cc1)N1CCCCC1
